Reference: ChEMBL document CHEMBL4387724, “2-Pyridineformamide N(4)-ring incorporated thiosemicarbazones inhibit MCF-7 cells by inhibiting JNK pathway” (Bioorg Med Chem Lett, 2019)
Activity calls are given as the source filed them. No cut-off for these calls is given here.

Experiments:
[1] = system: HeLa; assay: Cytotoxicity against human HeLa cells assessed as reduction in cell growth at 1 uM incubated for 72 hrs by MTT assay relative to control; type: functional; settings: read-out: GI
Outline: (§1)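 Cells grown in DMEM with 10% FBS and penicillin-streptomycin at 37 °C, 5% CO2, seeded at 3000 cells/well and attached overnight. Screening series given at 1, 3, 10, 100 μM; follow-up agent at 100 nM–3 μM; both 72 h, with 0.1% DMSO vehicle. MTT (5 mg/mL stock) added for 3 h at 37 °C, formazan dissolved in DMSO, absorbance read at 570 nm. Viability expressed as % of DMSO-treated wells from replicates.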

[2] = system: HeLa; assay: Cytotoxicity against human HeLa cells assessed as reduction in cell growth incubated for 72 hrs by MTT assay; type: functional, cell-based; outline: as §1
[3] = system: MCF7; assay: Antiproliferative activity against human MCF7 cells assessed as inhibition of colony formation at 100 nM to 3 uM incubated for 21 days with every 72 hrs media was change treatment by crystal violet staining based assay; type: functional, cell-based
Outline: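 MCF7 cells seeded at 500 cells/well (legend: 1200/well) in six-well plates, left to adhere overnight, then dosed at 100 nM–3 μM. Medium and compound renewed every 72 h over 21 days. Colonies washed with PBS, fixed in 3.7% formaldehyde 20 min, stained with 0.4% crystal violet, rinsed in PBS, then counted.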

[4] = system: A-375; assay: Cytotoxicity against human A375 cells assessed as reduction in cell growth at 1 uM incubated for 72 hrs by MTT assay relative to control; type: functional; settings: A-375, 72 h, read-out: GI; outline: as §1
[5] = system: A-375; assay: Cytotoxicity against human A375 cells assessed as reduction in cell growth at 100 uM incubated for 72 hrs by MTT assay relative to control; type: functional; settings: A-375, 72 h, read-out: GI; outline: as §1
[6] = system: MCF7; assay: Cytotoxicity against human MCF7 cells assessed as reduction in cell growth incubated for 72 hrs by MTT assay; type: functional, cell-based; settings: MCF7, 72 h; outline: as §1
[7] = system: MCF7; assay: Cytotoxicity against human MCF7 cells assessed as reduction in cell growth at 100 uM incubated for 72 hrs by MTT assay relative to control; type: functional; settings: MCF7, 72 h, read-out: GI; outline: as §1
[8] = system: HeLa; assay: Cytotoxicity against human HeLa cells assessed as reduction in cell growth at 10 uM incubated for 72 hrs by MTT assay relative to control; type: functional; settings: read-out: GI; outline: as §1
[9] = system: A-375; assay: Cytotoxicity against human A375 cells assessed as reduction in cell growth at 30 uM incubated for 72 hrs by MTT assay relative to control; type: functional; settings: A-375, 72 h, read-out: GI
[10] = system: MCF7; assay: Cytotoxicity against human MCF7 cells assessed as reduction in cell growth at 3 uM incubated for 72 hrs by MTT assay relative to control; type: functional; settings: MCF7, 72 h, read-out: GI; outline: as §1
[11] = system: MCF7; assay: Induction of apoptosis in human MCF7 cells assessed as downregulation of c-Jun protein expression 100 nM to 3 uM incubated for 48 hrs by immunoblot method; type: functional, cell-based
Outline: (§2)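 MCF7 cells seeded at 1.25×10^5 per well in six-well plates and treated at 100 nM–3 μM for 48 h per legend (72 h per methods note). Lysed in 2X SDS buffer and sonicated; protein quantified by BCA. 20–25 µg run on 12% SDS gels and transferred to PVDF. Blocked in 5% BSA/TBST, primary antibodies overnight, secondary 1 h, ECL detection, β-actin as loading control.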

[12] = system: HeLa; assay: Cytotoxicity against human HeLa cells assessed as reduction in cell growth at 3 uM incubated for 72 hrs by MTT assay relative to control; type: functional; settings: read-out: GI; outline: as §1
[13] = system: HeLa; assay: Cytotoxicity against human HeLa cells assessed as reduction in cell growth at 30 uM incubated for 72 hrs by MTT assay relative to control; type: functional; settings: read-out: GI
[14] = system: MCF7; assay: Induction of apoptosis in human MCF7 cells assessed as downregulation of JNK1 protein expression at 100 nM to 3 uM incubated for 48 hrs by immunoblot method; type: functional, cell-based; outline: as §2
[15] = system: A-375; assay: Cytotoxicity against human A375 cells assessed as reduction in cell growth incubated for 72 hrs by MTT assay; type: functional, cell-based; settings: A-375, 72 h; outline: as §1
[16] = system: MCF7; assay: Induction of apoptosis in human MCF7 cells assessed as reduction in Bcl2 protein expression at 100 nM to 3 uM incubated for 48 hrs by immunoblot method; type: functional, cell-based; outline: as §2
[17] = system: A-375; assay: Cytotoxicity against human A375 cells assessed as reduction in cell growth at 3 uM incubated for 72 hrs by MTT assay relative to control; type: functional; settings: A-375, 72 h, read-out: GI; outline: as §1
[18] = system: MCF7; assay: Induction of apoptosis in human MCF7 cells assessed as effect on pro-caspase-3 expression at 100 nM to 3 uM incubated for 48 hrs by immunoblot method; type: functional, cell-based; outline: as §2
[19] = system: MCF7; assay: Induction of apoptosis in human MCF7 cells assessed as increase in Bax protein expression at 100 nM to 3 uM incubated for 48 hrs by immunoblot method; type: functional, cell-based; outline: as §2
[20] = system: MCF7; assay: Induction of apoptosis in human MCF7 cells assessed as effect on PARP1 protein expression at 100 nM to 3 uM incubated for 48 hrs by immunoblot method; type: functional, cell-based; outline: as §2
[21] = system: A-375; assay: Cytotoxicity against human A375 cells assessed as reduction in cell growth at 10 uM incubated for 72 hrs by MTT assay relative to control; type: functional; settings: A-375, 72 h, read-out: GI; outline: as §1
[22] = system: HeLa; assay: Cytotoxicity against human HeLa cells assessed as reduction in cell growth at 100 uM incubated for 72 hrs by MTT assay relative to control; type: functional; settings: read-out: GI; outline: as §1
[23] = system: MCF7; assay: Cytotoxicity against human MCF7 cells assessed as reduction in cell growth at 1 uM incubated for 72 hrs by MTT assay relative to control; type: functional; settings: MCF7, 72 h, read-out: GI; outline: as §1
[24] = system: MCF7; assay: Cytotoxicity against human MCF7 cells assessed as reduction in cell growth at 30 uM incubated for 72 hrs by MTT assay relative to control; type: functional; settings: MCF7, 72 h, read-out: GI
[25] = system: A-431; assay: Cytotoxicity against human A431 cells assessed as reduction in cell growth at 3 uM incubated for 72 hrs by MTT assay relative to control; type: functional; settings: A-431, 72 h, read-out: GI; outline: as §1
[26] = system: A-431; assay: Cytotoxicity against human A431 cells assessed as reduction in cell growth at 100 uM incubated for 72 hrs by MTT assay relative to control; type: functional; settings: A-431, 72 h, read-out: GI; outline: as §1
[27] = system: A-431; assay: Cytotoxicity against human A431 cells assessed as reduction in cell growth at 1 uM incubated for 72 hrs by MTT assay relative to control; type: functional; settings: A-431, 72 h, read-out: GI; outline: as §1
[28] = system: A-431; assay: Cytotoxicity against human A431 cells assessed as reduction in cell growth incubated for 72 hrs by MTT assay; type: functional, cell-based; settings: A-431, 72 h; outline: as §1
[29] = system: MCF7; assay: Antiproliferative activity against human MCF7 cells assessed as induction of cell death at 100 nM to 3 uM incubated for 48 hrs by propidium iodide based flow cytometry; type: functional
Outline: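 MCF7 cells in DMEM with 10% FBS at 37 °C, 5% CO2, 30,000 cells/well in six-well plates, exposed to 100 nM, 300 nM, 1 μM or 3 μM (0.1% DMSO vehicle) for 48 h per legend (72 h per methods note). Harvested, washed in PBS, stained with propidium iodide (5 μg/mL) 20 min at 4 °C, and % dead cells read by flow cytometry against DMSO control.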

[30] = system: A-431; assay: Cytotoxicity against human A431 cells assessed as reduction in cell growth at 30 uM incubated for 72 hrs by MTT assay relative to control; type: functional; settings: A-431, 72 h, read-out: GI
[31] = system: MCF7; assay: Cytotoxicity against human MCF7 cells assessed as reduction in cell growth at 100 nM to 3 uM incubated for 72 hrs by MTT assay; type: functional, cell-based; outline: as §1
[32] = system: MCF7; assay: Cytotoxicity against human MCF7 cells assessed as reduction in cell growth at 10 uM incubated for 72 hrs by MTT assay relative to control; type: functional; settings: MCF7, 72 h, read-out: GI; outline: as §1
[33] = system: A-431; assay: Cytotoxicity against human A431 cells assessed as reduction in cell growth at 10 uM incubated for 72 hrs by MTT assay relative to control; type: functional; settings: A-431, 72 h, read-out: GI; outline: as §1

SMILES	inhibition of growth at 1 µM [1] [%]	IC50 [2] [µM]	inhibition of growth at 1 µM [4] [%]	inhibition of growth at 100 µM [5] [%]	IC50 [6] [µM]	inhibition of growth at 100 µM [7] [%]	inhibition of growth at 10 µM [8] [%]	inhibition of growth at 30 µM [9] [%]	inhibition of growth at 3 µM [10] [%]	inhibition of growth at 3 µM [12] [%]	inhibition of growth at 30 µM [13] [%]	IC50 [15] [µM]	inhibition of growth at 3 µM [17] [%]	inhibition of growth at 10 µM [21] [%]	inhibition of growth at 100 µM [22] [%]	inhibition of growth at 1 µM [23] [%]	inhibition of growth at 30 µM [24] [%]	inhibition of growth at 3 µM [25] [%]	inhibition of growth at 100 µM [26] [%]	inhibition of growth at 1 µM [27] [%]	other results
N/C(=N\NC(=S)N1CCCC1)c1ccc(F)cn1	62.8	1.8	57.9	86.6	0.9	73	72.7	83.2	52.6	77.7	81.2	0.86	81.8	82.3	85.4	51	60.6	72.2	85.6	50.7	inhibition [3]: Dose-dependent effect; Activity [11]: Dose-dependent effect; Activity [14]: Dose-dependent effect; Activity [16]: Active; Activity [18]: Active; Activity [19]: Active; Activity [20]: Active; IC50 [28]: 1 µM; Activity [29]: Dose-dependent effect; inhibition of growth at 30 µM [30]: 83.3%; Activity [31]: Dose-dependent effect; inhibition of growth at 10 µM [32]: 54.5%; inhibition of growth at 10 µM [33]: 78.7%
N/C(=N\NC(=S)N1CCOCC1)c1ccccn1	12.7	7.3	26.8	14	4.7	81.6	56.3	15	44.5	40	82.8	0.68	19.3	18.3	87.2	14.7	78.1	43.1	84.6	29.2	IC50 [28]: 4.8 µM; inhibition of growth at 30 µM [30]: 78.8%; inhibition of growth at 10 µM [32]: 66.7%; inhibition of growth at 10 µM [33]: 69.4%
Cc1ccnc(/C(N)=N/NC(=S)N2CCOCC2)c1	39.1	38.5	43.2	90.6	> 100	12.8	49.1	87.4	5.07	44.7	45.2	1.6	66.6	86	82.7	1.22	8.16	35.5	82.8	33.6	IC50 [28]: 6.8 µM; inhibition of growth at 30 µM [30]: 74.6%; inhibition of growth at 10 µM [32]: 6.86%; inhibition of growth at 10 µM [33]: 62%
Cc1ccnc(/C(N)=N/NC(=S)N2CCCC2)c1	25.9	1.9	69	88.8	1.2	87.7	67	87.9	57.7	52.1	86.4	0.72	80	86	88.1	49	82.2	63	86.9	58.5	IC50 [28]: 0.9 µM; inhibition of growth at 30 µM [30]: 84.2%; inhibition of growth at 10 µM [32]: 63.6%; inhibition of growth at 10 µM [33]: 71.2%
Cc1ccnc(/C(N)=N/NC(=S)N2CCN(c3ccccn3)CC2)c1	40.4	10.5	64.4	81	12.3	63.4	49.2	79.4	32.8	42.5	77	0.78	74.8	76	85.6	21	63.8	34.7	75.5	28.9	IC50 [28]: 15.5 µM; inhibition of growth at 30 µM [30]: 65.7%; inhibition of growth at 10 µM [32]: 32.1%; inhibition of growth at 10 µM [33]: 44%
